We go through 28 molecules from ChEMBL document CHEMBL2384910, “Lead optimization of 5-amino-6-(2,2-dimethyl-5-oxo-4-phenylpiperazin-1-yl)-4-hydroxyhexanamides to reduce a cardiac safety issue: discovery of DS-8108b, an orally active renin inhibitor” (Bioorg Med Chem, 2013).

What is called IC50 is the midpoint of a concentration-inhibition curve.

Data set [1] concerns the target T1, Renin (Macaca fascicularis, UniProt Q6DLS0).
T1 sequence (Q6DLS0 whole entry): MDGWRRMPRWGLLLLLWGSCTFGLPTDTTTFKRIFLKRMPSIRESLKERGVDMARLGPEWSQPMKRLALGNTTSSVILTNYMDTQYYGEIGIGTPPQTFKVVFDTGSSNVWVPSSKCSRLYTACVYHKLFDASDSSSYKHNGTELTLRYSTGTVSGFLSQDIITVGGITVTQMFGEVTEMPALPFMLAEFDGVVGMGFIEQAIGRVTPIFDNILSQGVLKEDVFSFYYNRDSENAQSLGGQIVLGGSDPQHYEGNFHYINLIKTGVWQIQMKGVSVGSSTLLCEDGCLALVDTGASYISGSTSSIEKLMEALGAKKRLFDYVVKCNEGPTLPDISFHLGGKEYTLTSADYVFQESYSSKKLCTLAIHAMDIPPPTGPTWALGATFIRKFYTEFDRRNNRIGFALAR
The data set can be described thus: Inhibition of renin in cynomolgus monkey plasma after 1 hr by RIA. Summed up: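 Pooled mixed-gender EDTA cynomolgus monkey plasma with pH adjusting solution and Inhibitor A, compound in 1% DMSO final, incubated 1 h at 37 °C. Angiotensin I by competitive RIA; uninhibited and 4 °C controls define % inhibition; IC50 from four-parameter fit; ratio is compound IC50 over aliskiren IC50 in same plasma batch; ≥2 replicates.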

The target in data set [2] is T2, Renin (Homo sapiens, UniProt P00797).
T2 sequence (P00797 whole entry): T1 sequence (Q6DLS0 whole entry) with A68T, L214I, A235S
The data set is described as follows: Inhibition of human recombinant renin using Arg-Glu(EDANS)-Ile-His-Pro-Phe-His-Leu-Val-Ile-His-Thr-Lys (DABCYL)-Arg as substrate incubated for 10 mins prior to substrate addition measured after 90 mins by fluorescence assay. In a few lines: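 Trypsin-activated recombinant human renin in 50 mM Tris-HCl pH 7.9, 100 mM NaCl, preincubated with compound 10 min at room temperature; FRET substrate Arg-Glu(EDANS)…Lys(DABCYL)-Arg added, 90 min at 37 °C.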

The subject of data set [3] is Rattus norvegicus. The data set can be described thus: Cardiotoxicity in Sprague-Dawley rat electrophysiology model assessed as QRS complex abnormalities at 10 mg/kg, iv by ECG analysis. The data set is classed as toxicity, organism-based. To be noted: in vivo. Also on record: dose 10 mg/kg, route intravenous. Summed up:
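Male Sprague-Dawley rats anesthetized with inactin 100 mg/kg ip; surface lead II ECG recorded continuously. Compounds given as iv bolus via right jugular vein catheter after stabilization; QRS complex abnormality scored as no, moderate or severe change; n = 2 at 10 mg/kg.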

Data set [4] concerns the target T3, Renin (Macaca fascicularis) (UniProt Q6DLS0).
T3 sequence (whole entry): T1 sequence (Q6DLS0 whole entry)
The data set is described as follows: Ratio of compound IC50 to aliskiren IC50 for renin in cynomolgus monkey plasma.

Substitutions are numbered along the chain they refer to.

Consider `CC(C)[C@H](C[C@H](O)[C@@H](N)CN1CC(=O)N(c2ccccc2Cl)CC1(C)C)C(=O)Nc1ccccn1.O=C(O)/C=C/C(=O)O`, for which the figures for the IC50 in data set [1] and in data set [2] were 3.4 nM and 1.8 nM, respectively. The Activity entry in data set [3] is listed as “Toxic”. Besides, in data set [4], the Ratio IC50 came out at 0.7.
For `CC(C)[C@H](C[C@H](O)[C@@H](N)CN1CC(=O)N(c2ccccc2Cl)CC1(C)C)C(=O)Nc1ccncc1.O=C(O)/C=C/C(=O)O`, in that order: 15 nM, 1.6 nM, “Toxic” and 1.5.
Consider `CC(C)[C@H](C[C@H](O)[C@@H](N)CN1CC(=O)N(c2ccccc2Cl)CC1(C)C)C(=O)NC1CCOCC1.O=C(O)/C=C/C(=O)O`, for which the half-inhibitory concentration (IC50) in data set [1] was determined as 9.8 nM; in data set [2] it was 2 nM. The Activity result in data set [3] is given as “Toxic”. In addition, in data set [4], the Ratio IC50 was 1.4.
Take `CC[C@H](C[C@H](O)[C@@H](N)CN1CC(=O)N(c2ccccc2Cl)CC1(C)C)C(=O)N[C@H]1C2CC3CC1C[C@@](O)(C3)C2.O=C(O)/C=C/C(=O)O`: the IC50 is 1.8 nM in data set [1] and 1.1 nM in data set [2]. In addition, the Activity result in data set [3] is listed as “Toxic”. Further, the Ratio IC50 in data set [4] worked out at 0.7.
For `Cc1ccc(F)cc1N1CC(C)(C)N(C[C@H](N)[C@@H](O)C[C@@H](C)C(=O)NCC(C)(C)C)CC1=O.O=C(O)/C=C/C(=O)O`, in that order: 3.4 nM, 1.1 nM, “Toxic” and 0.6.
For `CC[C@H](C[C@H](O)[C@@H](N)CN1CC(=O)N(c2ccccc2Cl)CC1(C)C)C(=O)Nc1ncccc1C.O=C(O)/C=C/C(=O)O`, in that order: 15 nM, 3.8 nM, “Toxic” and 2.9.
For `CC[C@H](C[C@H](O)[C@@H](N)CN1CC(=O)N(c2ccccc2Cl)CC1(C)C)C(=O)NCC1(CO)CCCCC1.O=C(O)/C=C/C(=O)O`, in that order: 3.4 nM, 1.1 nM, “Toxic” and 0.6.
As for `Cc1ccc(F)cc1N1CC(C)(C)N(C[C@H](N)[C@@H](O)C[C@H](C(=O)NCC(C)(C)C(=O)O)C(C)C)CC1=O`, the IC50 is 39 nM in data set [1] and 16 nM in data set [2]. Also, the Ratio IC50 in data set [4] came out at 16.
As to `CC(C)[C@H](C[C@H](O)[C@@H](N)CN1CC(=O)N(c2cc(F)ccc2Cl)CC1(C)C)C(=O)N[C@H]1C2CC3CC1C[C@](O)(C3)C2.O=C(O)/C=C/C(=O)O`, the values for the half-inhibitory concentration (IC50) in data set [1] and in data set [2] were 7.8 nM and 1.9 nM, respectively. The Activity result in data set [3] is recorded as “Non-toxic”. Further, in data set [4], the Ratio IC50 worked out at 0.7.
Take `CCCCNC(=O)[C@@H](C[C@H](O)[C@@H](N)CN1CC(=O)N(c2ccccc2Cl)CC1(C)C)C(C)C.O=C(O)/C=C/C(=O)O`: in data set [3], the Activity entry is recorded as “Toxic”. The Ratio IC50 in data set [4] came out at 0.8.
For the molecule `CC[C@H](C[C@H](O)[C@@H](N)CN1CC(=O)N(c2cc(F)ccc2Cl)CC1(C)C)C(=O)N[C@H]1C2CC3CC1C[C@](O)(C3)C2.O=C(O)/C=C/C(=O)O`, the values for the IC50 in data set [1] and in data set [2] were 3.6 nM and 1.4 nM, respectively. Also, in data set [3], the Activity result is on record as “Non-toxic”. Further, the Ratio IC50 in data set [4] came to 0.7.
For `CC[C@H](C[C@H](O)[C@@H](N)CN1CC(=O)N(c2ccccc2Cl)CC1(C)C)C(=O)NCC(C)(C)C.O=C(O)/C=C/C(=O)O`, in that order: 2.3 nM, 0.8 nM, “Toxic” and 0.3.
For `CC(C)[C@H](C[C@H](O)[C@@H](N)CN1CC(=O)N(c2ccccc2Cl)CC1(C)C)C(=O)Nc1cccnc1`, the IC50 in data set [1] was 19 nM; in data set [2], 2.1 nM. In data set [4], the Ratio IC50 amounted to 1.9.
Consider `Cc1cccc(NC(=O)[C@@H](C[C@H](O)[C@@H](N)CN2CC(=O)N(c3ccccc3Cl)CC2(C)C)C(C)C)n1.O=C(O)/C=C/C(=O)O`, for which the figures for the IC50 in data set [1] and in data set [2] were 47 nM and 5.6 nM, respectively. In addition, in data set [3], the Activity entry is recorded as “Toxic”. In data set [4], the Ratio IC50 turned out to be 7.3.
With `C[C@H](C[C@H](O)[C@@H](N)CN1CC(=O)N(c2ccccc2Cl)CC1(C)C)C(=O)NCC(C)(C)C`, the concentration for half-maximal inhibition (IC50) was 2.1 nM in data set [1] and 1 nM in data set [2]. The Ratio IC50 in data set [4] was 0.5.
For `CC[C@H](C[C@H](O)[C@@H](N)CN1CC(=O)N(c2ccccc2Cl)CC1(C)C)C(=O)Nc1cc(OC)ccn1`, in that order: 33 nM, 6.7 nM and 13.
Turning to `CCCCNC(=O)[C@@H](C[C@H](O)[C@@H](N)CN1CC(=O)N(c2cc(F)ccc2Cl)CC1(C)C)C(C)C`, the Ratio IC50 in data set [4] is 1.2.
Regarding `Cc1ccc(F)cc1N1CC(C)(C)N(C[C@H](N)[C@@H](O)C[C@H](C(=O)N[C@H]2C3CC4CC2C[C@](O)(C4)C3)C(C)C)CC1=O.O=C(O)/C=C/C(=O)O`, the values for the half-maximal inhibitory concentration (IC50) in data set [1] and in data set [2] were 10 nM and 1.7 nM, respectively. In addition, the Activity result in data set [3] was “Non-toxic”. Also, the Ratio IC50 in data set [4] was 0.9.
For `CC(C)[C@H](C[C@H](O)[C@@H](N)CN1CC(=O)N(c2ccccc2Cl)CC1(C)C)C(=O)Nc1ccc(F)cc1F.O=C(O)/C=C/C(=O)O`, in that order: 14 nM, 2 nM, “Toxic” and 3.
For `CC(C)NC(=O)[C@@H](C[C@H](O)[C@@H](N)CN1CC(=O)N(c2ccccc2Cl)CC1(C)C)C(C)C.O=C(O)/C=C/C(=O)O`, in that order: 33 nM, 2.9 nM, “Toxic” and 2.7.
For `CC[C@H](C[C@H](O)[C@@H](N)CN1CC(=O)N(c2ccccc2Cl)CC1(C)C)C(=O)Nc1ccc(F)cc1.O=C(O)/C=C/C(=O)O`, in that order: 3.4 nM, 1.6 nM, “Toxic” and 0.9.
As to `C[C@H](C[C@H](O)[C@@H](N)CN1CC(=O)N(c2ccccc2Cl)CC1(C)C)C(=O)N[C@H]1C2CC3CC1C[C@](O)(C3)C2.O=C(O)/C=C/C(=O)O`, the figures for the 50% inhibitory concentration (IC50) in data set [1] and in data set [2] were 7.3 nM and 1.1 nM, respectively. Further, the Activity entry in data set [3] is “Non-toxic”. Besides, the Ratio IC50 in data set [4] was 1.6.
For `CC(C)[C@H](C[C@H](O)[C@@H](N)CN1CC(=O)N(c2ccccc2Cl)CC1(C)C)C(=O)Nc1ccccc1.O=C(O)/C=C/C(=O)O`, in that order: 9.2 nM, 1.4 nM, “Toxic” and 1.3.
For `CC(C)[C@H](C[C@H](O)[C@@H](N)CN1CC(=O)N(c2ccccc2Cl)CC1(C)C)C(=O)Nc1ccc(F)cc1.O=C(O)/C=C/C(=O)O`, in that order: 7.2 nM, 1.4 nM, “Toxic” and 1.2.
For `CC[C@H](C[C@H](O)[C@@H](N)CN1CC(=O)N(c2ccccc2Cl)CC1(C)C)C(=O)Nc1ccc(C)cc1.O=C(O)/C=C/C(=O)O`, in that order: 28 nM, 3.2 nM, “Toxic” and 4.5.
`CC(C)CNC(=O)[C@@H](C[C@H](O)[C@@H](N)CN1CC(=O)N(c2ccccc2Cl)CC1(C)C)C(C)C.O=C(O)/C=C/C(=O)O`: the IC50 in data set [1] was found to be 4 nM; in data set [2], 1.4 nM. In data set [3], the Activity entry is “Toxic”. In addition, the Ratio IC50 in data set [4] was determined as 0.7.
The like results for `CC(C)[C@H](C[C@H](O)[C@@H](N)CN1CC(=O)N(c2ccccc2Cl)CC1(C)C)C(=O)N[C@H]1C2CC3CC1C[C@](O)(C3)C2.O=C(O)/C=C/C(=O)O` were, in that order, 2.2 nM, 1.3 nM, “Non-toxic” and 0.9.
For `CC(C)[C@H](C[C@H](O)[C@@H](N)CN1CC(=O)N(c2ccccc2Cl)CC1(C)C)C(=O)NCC(C)(C)C(N)=O.O=C(O)/C=C/C(=O)O`, in data set [3], the Activity entry is recorded as “Non-toxic”. Further, the Ratio IC50 in data set [4] worked out at 1.2.
